The species entered for experiment [1] is Cavia porcellus. In words: Compound was tested for calcium channel agonistic activity, causing a 50% increase of the maximum contractile response on guinea pig left atrium. The class given is functional, Cardiac atrium. An outline of the steps: (§1)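 Guinea pig left atrium (GPLA) preparation exposed to increasing test compound concentrations. […] Number of experiments varies per compound. For weak responders, percent increase in contractile force recorded at individual concentrations.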

The species named for experiment [2] is Cavia porcellus. Put plainly: Inhibition of carbachol-induced tonic contractile response in guinea pig ileal longitudinal smooth muscle. The experiment is classed as functional. An outline of the steps:
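Guinea pig ileal longitudinal smooth muscle contracted by the muscarinic agonist carbachol (1.6 × 10⁻⁷ M). Slow, Ca²⁺-dependent tonic component measured. […] Reported ± SEM, n = 3.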

For experiment [3], the species on record is Cavia porcellus. In words: Calcium channel agonist activity causing a 50% increase in maximum contractile response on guinea pig left atrium; No effect. The experiment is classed as functional, Cardiac atrium. In a few lines:
as §1

For experiment [4], the species on record is Cavia porcellus. In words: Calcium channel agonist activity causing a 50% increase in maximum contractile response on guinea pig left atrium; 'c' means Weak agonist. The class given is functional, Cardiac atrium. An outline of the steps: as §1
[5] abbreviates: Cavia porcellus, Cardiac atrium.

pEC50, pIC50: −log10 of the molar value.

Consider `CCO/C(O)=C1\C(C)=NC(C)=C([N+](=O)[O-])C1c1ccccn1` (configuration not stated), for which, in experiment [1] (setting [5]), the pEC50 was 4.64. In experiment [2] (Cavia porcellus), this compound had a pIC50 of 5.30. Take `CO/C(O)=C1\C(C)=NC(C)=C([N+](=O)[O-])C1c1ccccn1` (configuration not stated): the EC50 entry in experiment [3] is recorded as “Not Active”. Further, the negative logarithm of the IC50 (pIC50) in experiment [2] (Cavia porcellus) was 3.67. On to `COCCO/C(O)=C1\C(C)=NC(C)=C([N+](=O)[O-])C1c1ccccn1` (configuration not stated), for which, in experiment [1] (setting [5]), the pEC50 was 5.01. In experiment [2] (Cavia porcellus), the negative logarithm of the IC50 (pIC50) was 4.02. Regarding `CC1=NC(C)=C([N+](=O)[O-])C(c2ccncc2)/C1=C(\O)OC(C)(C)C` (configuration not stated), the negative logarithm of the EC50 (pEC50) in experiment [1] (setting [5]) was 5.55.

In the case of `COCCO/C(O)=C1\C(C)=NC(C)=C([N+](=O)[O-])C1c1cccnc1` (configuration not stated), the negative logarithm of the EC50 (pEC50) in experiment [1] (setting [5]) is 4.31. `CC1=NC(C)=C([N+](=O)[O-])C(c2cccnc2)/C1=C(\O)OC(C)(C)C` (configuration not stated): the pEC50 in experiment [1] (setting [5]) is 4.84. Regarding `CC1=NC(C)=C([N+](=O)[O-])C(c2cccnc2)/C1=C(\O)OCC(C)C` (configuration not stated), the pEC50 in experiment [1] (setting [5]) is 5.76. In the case of `CC1=NC(C)=C([N+](=O)[O-])C(c2cccnc2)/C1=C(\O)OC1CCCC1` (configuration not stated), the pEC50 in experiment [1] (setting [5]) is 5.48. Still for that read-out and setting: the value for `CCO/C(O)=C1\C(C)=NC(C)=C([N+](=O)[O-])C1c1ccncc1` (configuration not stated) was 5.19; that for `COCCO/C(O)=C1\C(C)=NC(C)=C([N+](=O)[O-])C1c1ccncc1` (configuration not stated) was 4.42. `CO/C(O)=C1\C(C)=NC(C)=C([N+](=O)[O-])C1c1ccncc1` (configuration not stated): in experiment [1] (setting [5]), the pEC50 was 4.31. Consider `CC1=NC(C)=C([N+](=O)[O-])C(c2ccccn2)/C1=C(\O)OC1CCCCC1` (single isomer, unassigned; (-)), for which the EC50 result in experiment [4] was “Partial agonist”. In addition, the pIC50 in experiment [2] is 7.13. Regarding `CC1=NC(C)=C([N+](=O)[O-])C(c2ccccn2)/C1=C(\O)OC1CCCCC1` (stereo in doubt; 14a), in experiment [1], the pEC50 is 5.43. This compound showed a negative-log IC50 (pIC50) in experiment [2] of 6.07.

Regarding `CC1=NC(C)=C([N+](=O)[O-])C(c2ccccn2)/C1=C(\O)OC1CCCCC1` (single isomer, unassigned; (+)), in experiment [1], the pEC50 was 5.07. Also, the negative-log IC50 (pIC50) in experiment [2] was 5.28. On to `CCO/C(O)=C1\C(C)=NC(C)=C([N+](=O)[O-])C1c1cccnc1` (configuration not stated), for which the negative logarithm of the EC50 (pEC50) in experiment [1] (setting [5]) is 5.05. Consider `CC1=NC(C)=C([N+](=O)[O-])C(c2ccccn2)/C1=C(\O)OC(C)(C)C` (configuration not stated), for which, in experiment [1] (setting [5]), the negative logarithm of the EC50 (pEC50) is 2.74. This compound also showed a negative logarithm of the IC50 (pIC50) in experiment [2] (Cavia porcellus) of 5.71. In the case of `CO/C(O)=C1\C(C)=NC(C)=C([N+](=O)[O-])C1c1cccnc1` (configuration not stated), the pEC50 in experiment [1] (setting [5]) is 4.15. `CC1=NC(C)=C([N+](=O)[O-])C(c2ccncc2)/C1=C(\O)OC1CCCCC1` (configuration not stated): in experiment [1] (setting [5]), the negative-log EC50 (pEC50) is 5.31.

For the compound `CC1=NC(C)=C([N+](=O)[O-])C(c2ccncc2)/C1=C(\O)OC1CCCC1` (configuration not stated), the negative-log EC50 (pEC50) in experiment [1] (setting [5]) is 5.37. Consider `CC1=NC(C)=C([N+](=O)[O-])C(c2ccccn2)/C1=C(\O)OC1CCCC1` (configuration not stated), for which, in experiment [1] (setting [5]), the pEC50 is 4.70. The same compound had a negative-log IC50 (pIC50) in experiment [2] (Cavia porcellus) of 6.35. With `CC1=NC(C)=C([N+](=O)[O-])C(c2ccncc2)/C1=C(\O)OCC(C)C` (configuration not stated), in experiment [1] (setting [5]), the pEC50 was 5.07. Consider `CC1=NC(C)=C([N+](=O)[O-])C(c2cccnc2)/C1=C(\O)OC1CCCCC1` (configuration not stated), for which the pEC50 in experiment [1] (setting [5]) is 5.56. In the case of `CC1=NC(C)=C([N+](=O)[O-])C(c2ccccn2)/C1=C(\O)OCC(C)C` (configuration not stated), the pEC50 in experiment [1] (setting [5]) is 5.04. In experiment [2] (Cavia porcellus), this compound gave a pIC50 of 5.58.

Source of the values: ChEMBL document CHEMBL1131300, “Synthesis and calcium channel-modulating effects of alkyl (or cycloalkyl) 1,4-dihydro-2,6-dimethyl-3-nitro-4-pyridyl-5-pyridinecarboxylate racemates and enantiomers” (J Med Chem, 1998).
